Paper PMC2805920 (Biochemical Journal, 2009)

Legend:
stable duplexes = conditions: read-out: Conc50, concentration required to reach the formation of 50% of stable duplexes as a measure of NAC activity; NO = no observed activity; cited from earlier work
135bp-dsDNA = test: EMSA, binding to 32P-labelled 135bp-dsDNA; set-up: species or system Trypanosoma cruzi; conditions: peptide 0.9-30 μM
29/mm29c DNA duplex = test: DNA-melting assay on mismatched duplex; type: biochemical; conditions: 1 μM peptide, 32P-29mer/mm29c duplex
Procedure, shortened: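 A 32P-29mer and its complementary strand carrying four internal mismatches (mm29c) were annealed in water: 5 min at 95 °C, NaCl added to 50 mM, then slowly cooled to 22 °C. It was incubated 5 min at 25–55 °C, sampled every 5 °C into ice-cold tRNA/SDS/Ficoll stop mix, run on native 15 % PAGE and phosphorimaged.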

130nt-RNA = test: EMSA, binding to 32P-labelled 130nt-RNA; set-up: species or system Trypanosoma cruzi; conditions: peptide 9 to 30 μM
Procedure, shortened: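 The probe was a T7 transcript radiolabelled with [α-32P]UTP, gel-purified and desalted on Sephadex G-50. Probe (0.72 nM) was incubated with increasing peptide for 30 min at 37 °C. Peptide stocks were 500 μM in PBS with 30 μM ZnCl2. Gels were dried and phosphorimaged. Kd is the peptide concentration giving 50 % RNA bound, from a Hill-equation fit.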

135nt-ssDNA = test: EMSA, binding to 32P-labelled 135nt-ssDNA; set-up: species or system Trypanosoma cruzi

Row | dsDNA-binding affinity (in words) (135bp-dsDNA) | RNA-binding affinity (in words) (130nt-RNA) | ssDNA-binding affinity (in words) (135nt-ssDNA) | Substance | EC50 (stable duplexes) [µM] | effect on the Tm of the mismatched DNA duplex (in words) (29/mm29c DNA duplex)
1 | no affinity | complete loss of affinity | very low affinity | LT……CPHCDSTLTGFSGLVSHCRSFHP [compound 5032] | > 30 | does not have any influence on the Tm
2 | complete loss of binding affinity | eliminated |  | TVPPSAREEDVSPV…TLTRRRKEKC [compound 5030] | > 30 | does not have any influence on the Tm
